Assay [1] has as its target Cyclin-dependent kinase 2 (Homo sapiens) (UniProt P24941). Nature of the assay: Inhibition of human recombinant CDK2 at 40 nM related to control ULK1.
In assay [2] the target is T1, Testis-specific serine/threonine-protein kinase 1 (Homo sapiens) (UniProt Q9BXA7).
T1 sequence (whole entry): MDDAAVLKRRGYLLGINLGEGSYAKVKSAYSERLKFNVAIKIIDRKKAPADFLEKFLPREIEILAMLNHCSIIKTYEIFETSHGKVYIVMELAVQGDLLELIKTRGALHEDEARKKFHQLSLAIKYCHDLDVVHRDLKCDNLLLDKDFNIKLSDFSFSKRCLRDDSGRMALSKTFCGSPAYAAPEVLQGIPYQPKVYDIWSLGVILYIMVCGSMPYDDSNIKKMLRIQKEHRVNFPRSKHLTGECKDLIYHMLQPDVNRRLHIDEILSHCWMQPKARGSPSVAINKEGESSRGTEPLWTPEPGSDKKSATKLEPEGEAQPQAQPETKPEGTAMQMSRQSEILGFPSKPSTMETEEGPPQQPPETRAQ
Nature of the assay: Inhibition of human recombinant TSSK1 at 40 nM in presence of ATP by radiometric assay relative to control.

The target of assay [3] is T2, G protein-coupled receptor kinase 3 (Homo sapiens) (UniProt P35626).
T2 sequence (whole entry): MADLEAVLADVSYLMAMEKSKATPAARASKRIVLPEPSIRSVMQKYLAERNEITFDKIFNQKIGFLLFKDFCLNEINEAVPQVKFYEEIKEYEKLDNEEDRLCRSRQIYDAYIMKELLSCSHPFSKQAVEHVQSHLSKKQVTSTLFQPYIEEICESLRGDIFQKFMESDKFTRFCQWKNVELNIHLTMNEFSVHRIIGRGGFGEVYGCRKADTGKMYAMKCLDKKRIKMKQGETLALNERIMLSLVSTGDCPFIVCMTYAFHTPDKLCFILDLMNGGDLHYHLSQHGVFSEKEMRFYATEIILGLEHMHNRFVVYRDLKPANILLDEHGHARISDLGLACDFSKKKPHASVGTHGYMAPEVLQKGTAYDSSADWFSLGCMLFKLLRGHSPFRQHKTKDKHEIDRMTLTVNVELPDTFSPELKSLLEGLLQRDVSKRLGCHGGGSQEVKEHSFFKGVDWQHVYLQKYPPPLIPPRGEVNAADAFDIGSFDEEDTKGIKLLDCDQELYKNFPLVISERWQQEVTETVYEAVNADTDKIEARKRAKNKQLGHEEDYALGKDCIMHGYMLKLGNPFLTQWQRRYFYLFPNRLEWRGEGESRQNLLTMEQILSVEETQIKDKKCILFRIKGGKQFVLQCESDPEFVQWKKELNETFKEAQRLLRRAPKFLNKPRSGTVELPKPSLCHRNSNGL
Nature of the assay: Inhibition of human recombinant BARK2 at 40 nM related to control ULK1. The method, boiled down: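 Radiometric activity assays in a panel of 327 human recombinant kinases, each run in duplicate at one inhibitor concentration. Activity remaining is expressed as percent of vehicle control, and percent inhibition is calculated as 100% minus percent activity remaining.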

Assay [4] concerns the target cAMP-dependent protein kinase catalytic subunit alpha (Homo sapiens) (UniProt P17612). Nature of the assay: Inhibition of human recombinant PKACalpha at 500 nM related to control ULK1.
In assay [5] the target is T3, Mitogen-activated protein kinase kinase kinase 3 (Homo sapiens) (UniProt Q99759).
T3 sequence (whole entry): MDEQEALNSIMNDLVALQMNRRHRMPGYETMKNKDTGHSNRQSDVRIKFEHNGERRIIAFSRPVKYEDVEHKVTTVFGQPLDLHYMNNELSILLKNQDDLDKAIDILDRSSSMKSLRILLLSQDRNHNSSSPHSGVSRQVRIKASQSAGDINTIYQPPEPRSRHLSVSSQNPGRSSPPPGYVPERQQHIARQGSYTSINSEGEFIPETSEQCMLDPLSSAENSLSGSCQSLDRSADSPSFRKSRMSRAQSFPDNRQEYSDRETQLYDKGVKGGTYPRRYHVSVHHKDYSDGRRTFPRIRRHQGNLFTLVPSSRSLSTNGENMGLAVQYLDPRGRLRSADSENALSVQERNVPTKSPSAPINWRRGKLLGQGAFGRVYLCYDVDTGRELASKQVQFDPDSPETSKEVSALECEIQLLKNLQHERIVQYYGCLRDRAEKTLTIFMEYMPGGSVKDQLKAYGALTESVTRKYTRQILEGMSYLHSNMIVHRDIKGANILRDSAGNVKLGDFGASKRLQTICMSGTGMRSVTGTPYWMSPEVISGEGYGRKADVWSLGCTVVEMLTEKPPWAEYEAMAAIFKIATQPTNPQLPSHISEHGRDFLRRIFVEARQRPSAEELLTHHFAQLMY
Nature of the assay: Inhibition of human recombinant MAP3K3 at 500 nM in presence of ATP by radiometric assay relative to control.

For assay [6], the target named is T4, MAP kinase-activated protein kinase 5 (Homo sapiens) (UniProt Q8IW41).
T4 sequence (whole entry): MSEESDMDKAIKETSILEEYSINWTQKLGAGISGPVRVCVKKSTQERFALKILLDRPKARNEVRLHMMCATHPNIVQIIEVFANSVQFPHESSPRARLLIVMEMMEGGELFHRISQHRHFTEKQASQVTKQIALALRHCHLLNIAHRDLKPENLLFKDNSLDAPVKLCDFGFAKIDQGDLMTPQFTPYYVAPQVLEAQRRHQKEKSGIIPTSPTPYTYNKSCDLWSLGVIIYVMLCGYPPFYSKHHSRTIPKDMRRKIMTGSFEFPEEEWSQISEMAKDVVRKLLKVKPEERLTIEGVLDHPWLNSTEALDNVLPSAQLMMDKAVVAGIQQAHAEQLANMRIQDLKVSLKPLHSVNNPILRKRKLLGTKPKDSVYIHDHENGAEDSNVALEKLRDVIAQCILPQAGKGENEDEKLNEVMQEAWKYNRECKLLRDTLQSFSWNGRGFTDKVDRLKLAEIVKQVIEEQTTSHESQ
Nature of the assay: Inhibition of human recombinant MAPKAPK5 at 500 nM related to control ULK1.

For assay [7], the target named is Serine/threonine-protein kinase/endoribonuclease IRE1 (Homo sapiens) (UniProt O75460). Nature of the assay: Inhibition of human recombinant IRE1 at 500 nM in presence of ATP by radiometric assay relative to control.
Serine/threonine-protein kinase/endoribonuclease IRE1 (Homo sapiens), sequence (O75460 19-977 limits assumed): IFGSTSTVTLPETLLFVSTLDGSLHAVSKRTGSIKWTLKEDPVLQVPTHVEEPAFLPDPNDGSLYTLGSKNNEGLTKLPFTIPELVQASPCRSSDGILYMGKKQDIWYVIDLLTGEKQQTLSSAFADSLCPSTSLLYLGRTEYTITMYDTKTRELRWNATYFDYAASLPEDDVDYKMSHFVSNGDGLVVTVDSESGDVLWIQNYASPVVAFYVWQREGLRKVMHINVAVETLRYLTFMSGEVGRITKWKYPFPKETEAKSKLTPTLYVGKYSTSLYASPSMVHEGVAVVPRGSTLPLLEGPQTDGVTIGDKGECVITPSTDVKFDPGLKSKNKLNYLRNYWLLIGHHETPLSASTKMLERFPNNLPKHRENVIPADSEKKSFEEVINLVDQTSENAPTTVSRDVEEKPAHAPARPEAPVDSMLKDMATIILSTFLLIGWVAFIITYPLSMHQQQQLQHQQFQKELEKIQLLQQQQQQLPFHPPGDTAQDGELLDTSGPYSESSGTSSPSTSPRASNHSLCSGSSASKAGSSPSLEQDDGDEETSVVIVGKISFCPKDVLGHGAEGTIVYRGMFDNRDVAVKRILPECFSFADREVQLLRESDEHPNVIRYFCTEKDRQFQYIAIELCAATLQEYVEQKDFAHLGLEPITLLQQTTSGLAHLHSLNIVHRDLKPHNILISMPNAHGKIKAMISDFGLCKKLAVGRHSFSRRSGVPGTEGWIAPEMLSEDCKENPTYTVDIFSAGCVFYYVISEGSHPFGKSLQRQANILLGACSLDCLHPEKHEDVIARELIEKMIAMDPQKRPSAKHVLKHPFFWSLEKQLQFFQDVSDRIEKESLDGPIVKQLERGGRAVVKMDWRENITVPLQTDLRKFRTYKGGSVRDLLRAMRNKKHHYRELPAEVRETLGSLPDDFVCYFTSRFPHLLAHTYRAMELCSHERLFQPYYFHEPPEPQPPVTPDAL
Assay [8] deals with Receptor-type tyrosine-protein kinase FLT3 (Homo sapiens) (UniProt P36888). Nature of the assay: Inhibition of human recombinant FLT3 at 500 nM related to control ULK1.
Receptor-type tyrosine-protein kinase FLT3 (Homo sapiens), sequence (P36888 whole entry): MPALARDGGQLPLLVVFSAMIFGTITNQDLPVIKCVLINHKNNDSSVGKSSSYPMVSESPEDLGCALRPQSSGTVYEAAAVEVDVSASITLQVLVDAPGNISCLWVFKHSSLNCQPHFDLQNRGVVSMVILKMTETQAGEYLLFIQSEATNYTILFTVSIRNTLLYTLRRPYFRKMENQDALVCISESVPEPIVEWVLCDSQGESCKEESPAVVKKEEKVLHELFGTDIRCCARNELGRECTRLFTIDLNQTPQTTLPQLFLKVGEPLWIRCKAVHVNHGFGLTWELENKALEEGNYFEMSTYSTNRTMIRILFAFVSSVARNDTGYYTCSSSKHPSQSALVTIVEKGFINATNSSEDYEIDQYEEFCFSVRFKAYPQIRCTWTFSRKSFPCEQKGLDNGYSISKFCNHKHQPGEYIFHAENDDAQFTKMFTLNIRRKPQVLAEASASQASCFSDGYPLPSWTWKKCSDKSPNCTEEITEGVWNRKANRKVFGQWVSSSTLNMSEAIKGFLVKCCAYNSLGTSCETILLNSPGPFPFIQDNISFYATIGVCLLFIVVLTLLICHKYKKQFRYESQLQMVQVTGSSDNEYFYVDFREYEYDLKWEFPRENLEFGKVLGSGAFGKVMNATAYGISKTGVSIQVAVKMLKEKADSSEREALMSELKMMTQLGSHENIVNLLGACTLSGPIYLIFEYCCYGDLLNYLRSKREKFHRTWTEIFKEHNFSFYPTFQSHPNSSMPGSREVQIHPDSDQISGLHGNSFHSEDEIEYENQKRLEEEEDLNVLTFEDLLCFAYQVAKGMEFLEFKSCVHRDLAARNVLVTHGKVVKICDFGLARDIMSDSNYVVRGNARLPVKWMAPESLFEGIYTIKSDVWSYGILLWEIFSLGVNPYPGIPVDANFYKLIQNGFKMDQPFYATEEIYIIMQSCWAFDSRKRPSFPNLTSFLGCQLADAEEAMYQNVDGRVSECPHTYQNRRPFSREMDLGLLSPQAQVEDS
For assay [9], the target named is Mitogen-activated protein kinase 10 (Homo sapiens) (UniProt P53779). Nature of the assay: Inhibition of human recombinant JNK3 at 15 nM related to control ULK1.
Mitogen-activated protein kinase 10 (Homo sapiens), sequence (P53779 whole entry): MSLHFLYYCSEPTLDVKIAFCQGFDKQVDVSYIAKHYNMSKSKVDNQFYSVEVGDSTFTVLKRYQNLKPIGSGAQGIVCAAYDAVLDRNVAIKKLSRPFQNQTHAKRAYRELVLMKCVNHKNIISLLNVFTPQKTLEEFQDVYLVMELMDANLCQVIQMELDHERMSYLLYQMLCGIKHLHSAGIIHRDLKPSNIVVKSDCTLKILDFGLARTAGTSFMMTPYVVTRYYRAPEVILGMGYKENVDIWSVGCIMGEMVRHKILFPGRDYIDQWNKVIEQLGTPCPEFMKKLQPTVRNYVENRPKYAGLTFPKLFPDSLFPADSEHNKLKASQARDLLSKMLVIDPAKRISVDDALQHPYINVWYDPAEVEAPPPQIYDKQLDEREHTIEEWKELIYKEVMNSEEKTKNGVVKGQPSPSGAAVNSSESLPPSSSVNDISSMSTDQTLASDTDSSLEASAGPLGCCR
Assay [10] deals with Serine/threonine-protein kinase PAK 6 (Homo sapiens) (UniProt Q9NQU5). Nature of the assay: Inhibition of human recombinant PAK6 at 15 nM related to control ULK1.
Serine/threonine-protein kinase PAK 6 (Homo sapiens), sequence (Q9NQU5 whole entry, looked up): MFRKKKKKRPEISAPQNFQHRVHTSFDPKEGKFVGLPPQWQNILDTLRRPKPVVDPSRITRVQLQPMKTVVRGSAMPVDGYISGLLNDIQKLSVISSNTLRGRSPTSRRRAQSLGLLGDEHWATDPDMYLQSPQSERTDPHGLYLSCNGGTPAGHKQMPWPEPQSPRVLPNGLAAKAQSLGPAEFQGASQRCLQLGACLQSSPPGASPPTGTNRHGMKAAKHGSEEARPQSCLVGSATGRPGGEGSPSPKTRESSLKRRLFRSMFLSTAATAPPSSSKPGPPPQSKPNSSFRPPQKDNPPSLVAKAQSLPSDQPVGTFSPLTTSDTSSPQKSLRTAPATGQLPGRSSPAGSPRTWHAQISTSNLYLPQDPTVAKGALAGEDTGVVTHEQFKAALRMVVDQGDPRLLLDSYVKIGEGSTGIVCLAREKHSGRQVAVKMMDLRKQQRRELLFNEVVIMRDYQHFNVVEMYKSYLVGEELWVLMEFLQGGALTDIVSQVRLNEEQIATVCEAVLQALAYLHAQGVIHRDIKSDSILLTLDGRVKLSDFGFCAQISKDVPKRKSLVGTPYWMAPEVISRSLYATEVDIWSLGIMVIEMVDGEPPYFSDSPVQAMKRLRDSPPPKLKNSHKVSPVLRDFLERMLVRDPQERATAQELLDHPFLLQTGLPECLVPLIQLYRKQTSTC
In assay [11] the target is Fibroblast growth factor receptor 4 (Homo sapiens) (UniProt P22455). Nature of the assay: Inhibition of human recombinant FGFR4 at 15 nM in presence of ATP by radiometric assay relative to control.
Fibroblast growth factor receptor 4 (Homo sapiens), sequence (P22455 22-802 limits assumed): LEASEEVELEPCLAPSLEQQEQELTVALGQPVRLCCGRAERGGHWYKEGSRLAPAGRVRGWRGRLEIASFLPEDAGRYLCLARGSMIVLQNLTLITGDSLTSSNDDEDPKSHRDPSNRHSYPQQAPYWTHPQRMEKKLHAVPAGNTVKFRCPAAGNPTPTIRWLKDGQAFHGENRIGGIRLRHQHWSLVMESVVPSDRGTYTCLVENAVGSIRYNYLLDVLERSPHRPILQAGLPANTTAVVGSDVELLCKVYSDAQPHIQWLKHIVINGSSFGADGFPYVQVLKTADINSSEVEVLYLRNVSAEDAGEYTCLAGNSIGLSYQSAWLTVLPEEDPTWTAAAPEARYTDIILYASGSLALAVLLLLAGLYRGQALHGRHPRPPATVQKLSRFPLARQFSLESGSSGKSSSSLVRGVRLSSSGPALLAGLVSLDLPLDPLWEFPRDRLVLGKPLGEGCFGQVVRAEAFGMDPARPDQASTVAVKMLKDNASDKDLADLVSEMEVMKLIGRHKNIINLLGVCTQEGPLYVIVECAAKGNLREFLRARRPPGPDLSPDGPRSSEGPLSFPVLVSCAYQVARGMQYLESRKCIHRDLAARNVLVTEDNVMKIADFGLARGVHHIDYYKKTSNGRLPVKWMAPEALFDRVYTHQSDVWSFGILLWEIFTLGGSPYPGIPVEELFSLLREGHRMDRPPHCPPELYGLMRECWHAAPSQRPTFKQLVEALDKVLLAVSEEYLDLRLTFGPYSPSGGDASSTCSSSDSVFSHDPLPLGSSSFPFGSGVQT

As for `O=C(N[C@@H](C1CC1)C(F)(F)F)c1cc(-c2cnn3cc(-c4ccc(F)cc4)cnc23)cs1`, the fold change (FC) in assay [1] was 0.4; in assay [3] it was 0.1. The inhibition in [2] came to 0%.

Take `CNC(=O)c1ccccc1Oc1nc(Nc2cc(OC)c(OC)c(OC)c2)ncc1Br`: the fold change (FC) amounted to 0 in [4], 0 in assay [6] and 0.77 in assay [8]. The inhibition in assay [5] and in [7] was 0% each time.

For the compound `CC(C)[C@H](NC(=O)c1cc(-c2cnn3cc(-c4ccc(OCCN5CCCCC5)cc4)cnc23)cs1)C(F)(F)F`, the fold change (FC) in [9] came to 0.08; in assay [10], 0. Also, the inhibition in assay [11] was 0%.

As usually defined, the inhibition is how much of the control response was suppressed.

Source of the values: ChEMBL document CHEMBL5653631, “A Potent and Selective ULK1 Inhibitor Suppresses Autophagy and Sensitizes Cancer Cells to Nutrient Stress” (iScience, 2018).
